Laboratory results: ChEMBL document CHEMBL1212759, “Antifungal activity of colistin against mucorales species in vitro and in a murine model of Rhizopus oryzae pulmonary infection” (Antimicrob Agents Chemother, 2010)
Active and inactive are the calls of the source. No cut-off for these calls is given here.

Columns and labels:
[1] = test system: Cunninghamella bertholletiae; experiment: Antimicrobial activity against Cunninghamella bertholletiae isolate 6733 after 24 hrs in RMPI 1640 medium by broth microdilution method; assay type: functional, organism-based
Procedure, shortened: (§1)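 Colistin was serially diluted from 64 to 0.06 μg/ml in RPMI 1640 with glucamine and without bicarbonate. Fresh spores from 48–72 h YAG plates were added at 0.5 × 10^4 to 4 × 10^4 cells/ml. Plates were incubated 24 h at 37°C. MIC was read visually as the lowest concentration giving 100% growth inhibition.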

[2] = test system: Rhizopus; experiment: Antimicrobial activity against […] isolate 6254 after 24 hrs in RMPI 1640 medium by broth microdilution method; assay type: functional, organism-based; procedure, shortened: as §1
[3] = test system: Rhizopus arrhizus; experiment: Antimicrobial activity against Rhizopus oryzae assessed as cytoplasmic vacuolar swelling and bleb formation at 32 ug/ml by transmission electron microscopy; assay type: functional, organism-based
[4] = test system: Rhizopus homothallicus; experiment: Antimicrobial activity against Rhizopus homothallicus isolate 6360 after 24 hrs in yeast nitrogen base complete medium by broth microdilution method; assay type: functional
Procedure, shortened: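 Broth microdilution in YNB complete medium with colistin at 128 to 0.12 μg/ml. Freshly collected spores were inoculated at 0.5 × 10^4 to 4 × 10^4 cells/ml and incubated 24 h at 37°C. MIC was read visually as the lowest concentration with complete (100%) growth inhibition.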

Sequence: COLISTIN
- MFC [1]: 64 µg/mL
- MIC [1]: 32 µg/mL
- MFC [2]: 32 µg/mL
- MIC [2]: 16 µg/mL
- Activity [3]: Active
- MFC [4]: > 128 µg/mL
- MIC [4]: 128 µg/mL
